According to article PMC4180501 (Biochimica et biophysica acta, 2012):
Changes are numbered by the printed parent chain.

Key:
GK-W99 (W167F/W257F) = target: T1, GK-W99 (W167F/W257F) (Homo sapiens, UniProt P35557, W167F/W257F); test: DSC thermal denaturation; conditions: W-99 in buffer, 300 mM D-glucose
T1 sequence (P35557 1-465 W167F/W257F): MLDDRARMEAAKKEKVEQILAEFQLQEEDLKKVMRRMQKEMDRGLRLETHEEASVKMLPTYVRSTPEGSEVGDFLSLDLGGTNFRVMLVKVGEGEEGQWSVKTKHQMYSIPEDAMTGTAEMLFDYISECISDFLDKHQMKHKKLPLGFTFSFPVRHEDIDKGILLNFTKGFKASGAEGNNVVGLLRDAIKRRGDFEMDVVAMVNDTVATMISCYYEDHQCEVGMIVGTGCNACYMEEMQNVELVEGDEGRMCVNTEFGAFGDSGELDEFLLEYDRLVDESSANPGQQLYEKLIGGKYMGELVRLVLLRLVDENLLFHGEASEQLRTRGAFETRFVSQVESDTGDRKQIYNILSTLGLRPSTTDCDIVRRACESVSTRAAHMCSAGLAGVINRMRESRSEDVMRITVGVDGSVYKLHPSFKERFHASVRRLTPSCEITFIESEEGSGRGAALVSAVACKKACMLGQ
Procedure, shortened: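 Samples were degassed and scanned by DSC at 0.25 degree/min against a reference holding everything except protein. Tm and calorimetric ΔH were taken by integrating the Cp-vs-temperature thermogram; Cpm is the apparent heat capacity at the maximum.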

GK-WT = target: T2, GK-WT (Homo sapiens, UniProt P35557); test: Urea unfolding/refolding of GK by tryptophan fluorescence; conditions: 20°C, pH 7.3
T2 sequence (P35557 1-465): T1 sequence (P35557 1-465 W167F/W257F) with F167W, F257W
Procedure, shortened: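 GK-WT unfolding was followed by urea titration in 20 mM PO4, 50 mM KCl, 1 mM EDTA, 1 mM DTT, pH 7.3, 20 °C, ± 20% glycerol, ± 300 mM glucose. I320/I360 was read at 295 nm excitation, and ΔGu(H2O) came from a two-state fit. Reversibility was tested after 30 min in 4 or 8 M urea, then dialysis, by restoration of the spectrum and glucose response.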

- Cp^m (GK-W99 (W167F/W257F)): 100.8 kJ/mol/°C
- ΔH thermal denaturation (GK-W99 (W167F/W257F)): 102 kcal/mol
- Tm (GK-W99 (W167F/W257F); DSC): 49.6 °C
- ΔGu(H2O) of urea denaturation (GK-WT; GK-WT in 20% glycerol with 300 mM D-glucose): 2.87 kcal/mol
- ΔGu(H2O) of urea denaturation (GK-WT; GK-WT in buffer with 300mM D-glucose): 2.48 kcal/mol
SMILES: OC[C@H]1OC(O)[C@H](O)[C@@H](O)[C@@H]1O (stereo partly drawn) [D-glucose]
